LMPTP inh: LMPTP (human) inhibition | recombinant LMPTP-A, OMFP fluorogenic substrate, fluorescence intensity | AID 651560 | inhibition, % at 20 µM | P24666 | actives 0.22% (n = 360,000);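 active = compounds that cut the enzyme signal by at least half of the control window in the single-dose screen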;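 note: plate controls were DMSO wells with enzyme plus substrate for no effect and substrate without enzyme for full effect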
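Test system: LMPTP-A phosphatase enzyme; input: 0.625 nM LMPTP-A final; reagent: OMFP substrate, 400 µM final; compound dosing: 20 µM single dose, 3% DMSO; incubation: 50 min dark incubation at room temperature; measured by: endpoint fluorescence intensity from OMFP dephosphorylation; measure: % inhibition relative to no-enzyme and uninhibited control wells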
STEP block: inhibitors of human striatal-enriched phosphatase STEP | inhibition, % at 20 µM | actives 0.25% (n = 360,000) | recombinant STEP, OMFP fluorogenic substrate, fluorescence | AID 588621;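 active = inhibition at 20 µM, scaled per plate between control wells, above about 37%, limit read from the data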;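 note: 0% = DMSO with enzyme and substrate and 100% = substrate only without enzyme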
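medium = Bis-Tris buffer pH 6.0, 2.5 mM DTT, 0.005% Tween 20 | test system = STEP (striatal-enriched tyrosine phosphatase) enzyme, cell-free | measure = normalized % inhibition | compound dosing = 20 µM, 1% DMSO | also added = 25 µM OMFP | schedule = reaction 20 min, ambient temperature | measured by = fluorescence read at 480 nm ex / 540 nm em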
SUMO1 PPI mod: SUMO1-SIM interaction modulation; P63165; SUMO1 binding to a labelled peptide, TR-FRET, 1 h; inhibition, % at 20 µM; actives 0.33% (n = 360,000); AID 602429; in the data active = inhibition above about 37%
Target sequence (P63165 whole entry, looked up): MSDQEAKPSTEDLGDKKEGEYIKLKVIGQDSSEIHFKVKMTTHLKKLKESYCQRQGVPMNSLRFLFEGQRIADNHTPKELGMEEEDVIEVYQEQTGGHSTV
Scp1 inh: blocks human Scp-1 phosphatase activity. actives 0.88% (n = 340,000). Recombinant Scp1, phosphopeptide, malachite green phosphate absorbance. inhibition, % at 20 µM. Q9GZU7;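 active = inhibition above about 50% at 20 µM, limit read from the data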;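 note: plate controls were DMSO wells with enzyme for no effect and wells lacking enzyme for full effect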
Target sequence (Q9GZU7 76-261 limits assumed): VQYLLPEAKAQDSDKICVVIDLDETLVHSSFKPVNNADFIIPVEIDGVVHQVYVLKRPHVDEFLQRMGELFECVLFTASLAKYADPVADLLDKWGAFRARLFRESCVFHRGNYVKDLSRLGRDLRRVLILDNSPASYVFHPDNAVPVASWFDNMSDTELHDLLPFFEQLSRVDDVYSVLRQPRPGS
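Times: enzyme reaction 45 min at room temperature, colour 5 min, stabilisation 30 min. Material: SCP-1 catalytic fragment, aa 76-261. Medium: Acidic Tris acetate buffer with magnesium and detergent. Signal: colorimetric free-phosphate detection, absorbance 630 nm. Read-out basis: % inhibition of SCP-1 phosphate liberation. Reagent: Phosphorylated 17-residue peptide substrate.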
CASP6 VEID inh: blocks human caspase-6 cleavage activity; purified caspase-6, Z-VEID-R110 cleavage fluorescence; actives 0.53% (n = 350,000); inhibition, % at 12.5 µM; P55212;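 active = mean inhibition across replicates at least about 35%, with every replicate also reaching that limit, limit read from the data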;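 note: 0% = median of neutral control wells and 100% = no fluorescence left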
Target sequence (P55212 24-179 limits assumed): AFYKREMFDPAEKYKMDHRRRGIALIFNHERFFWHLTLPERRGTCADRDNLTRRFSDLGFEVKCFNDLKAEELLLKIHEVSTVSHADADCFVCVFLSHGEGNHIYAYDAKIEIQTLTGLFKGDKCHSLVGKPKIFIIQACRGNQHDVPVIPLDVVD
Target sequence (P55212 194-293 limits assumed): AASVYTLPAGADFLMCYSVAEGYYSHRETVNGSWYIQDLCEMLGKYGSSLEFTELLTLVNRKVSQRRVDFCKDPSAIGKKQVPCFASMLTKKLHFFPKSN
DNMT1 block: blocks human DNA methyltransferase DNMT1. inhibition (reported as % activation of signal), % at 10 µM. P26358. actives 0.83% (n = 360,000). DNMT1 molecular beacon, Hinp1I cleavage, fluorescence; in the data active = inhibition above about 50%
* hit, by the source's call; · = not tested or not shown. Rows were chosen to be rich in hits. Some 1.7% of all compounds tested hit in one or more screens of this group.

SMILES	LMPTP inh	STEP block	SUMO1 PPI mod	Scp1 inh	CASP6 VEID inh	DNMT1 block
O=C(COC(=O)c1cc([N+](=O)[O-])ccc1N1CCOCC1)c1ccc(OC(F)F)cc1OC(F)F	2	-6	-15	-10	1	-6
COc1ccc2c(c1)c(=O)oc1cc(OCC(=O)NC3CC3)ccc12	1	1	-8	40	·	40
Cc1cccc(C)c1NC(=O)C1(C)CN(S(C)(=O)=O)CC(=O)N1CCCn1ccnc1 (stereo unspecified)	-1	·	-1	·	2	·
COc1ccc(CCNC(=O)COC(=O)c2ccc([N+](=O)[O-])o2)cc1	1	-1	-26	-6	59*	-6
Cc1n[nH]c(=S)n1/N=C/c1ccccc1	-2	-3	0	-9	·	0
COc1ccc(COC[C@H](C)[C@H](O)[C@@H](C)[C@H]2OC(=O)[C@@H]2C)cc1	-1	-1	38*	-4	5	-2
CC(=O)Nc1ccc(NC(=O)c2cc(-c3cc(C)c(C)cc3O)n[nH]2)cc1	1	0	40*	-6	-4	-3
O=[N+]([O-])c1ccc(Sc2cccc[n+]2[O-])c2nonc12	2	1	28	-9	62*	8
Cn1c(CC(=O)NNC(=O)c2ccc(Cl)nc2)nc2ccccc21	-1	5	4	-7	2	5
COc1cccc(C(=O)Nc2cccc(C(=O)NC3=NN(c4c(Cl)cc(Cl)cc4Cl)C(=O)C3)c2)c1	2	2	44*	5	·	7
O=C(/C=C/c1ccc2c(c1)OCO2)Nc1c(C(=O)O)[nH]c2ccccc12	-1	8	-6	-7	3	-4
COc1ccc(OCC(=O)N/N=C\c2ccco2)cc1	-1	1	-8	-7	2	0
C#CCOCCOCCOCCNc1nc(N2CCN(C(=O)CCCCCCCCCCNC(=O)[C@H](CCCCN)n3cc(C[C@@H](C)CC)nn3)CC2)nc(N2CCN(C(=O)CCCCCCCCCCNC(=O)[C@@H]([C@H](C)O)n3cc(C)nn3)CC2)n1	7	8	70*	38	·	-148
Cc1cccc(NC(=O)c2nc[nH]c2C(=O)NCCN(CCNC(=O)c2[nH]cnc2C(=O)Nc2cccc(C)c2)CCNC(=O)c2[nH]cnc2C(=O)Nc2cccc(C)c2)c1	1	-2	-6	2	2	-12
Cc1cccc(NC(=O)CCC(=O)OCc2ccc(Br)cc2)c1	-3	-3	-5	-1	·	0
CCOC(=O)c1ccc(NC2=CC(=O)C(=O)c3ccccc32)cc1	10	28	41*	25	·	56*
Cc1ccc(S(=O)(=O)N2CCOCC2)cc1C(=O)OCC(=O)Nc1ccc2[nH]c(=O)[nH]c2c1	2	-1	82*	1	0	2
O=C(CN1C(=O)/C(=C/c2ccccc2F)SC1=S)NC1C=CS(=O)(=O)C1 (stereo unspecified)	27	14	-1	17	1	54*
Cc1noc(C)c1NC(=O)N(C)C[C@H]1Oc2ccc(NC(=O)Nc3ccc(F)cc3)cc2C(=O)N([C@H](C)CO)C[C@H]1C	·	·	·	·	1	·
Cn1ccnc1C(O)c1ccccc1 (stereo unspecified)	-4	-3	2	-3	-6	3
O=C(c1c(O)cc(O)cc1O)C1c2c(cc(O)c3c2O[C@H](c2ccc(O)cc2)[C@@H](O)C3)OC1c1ccc(O)cc1 (stereo partly specified)	2	-3	15	-9	37*	-15
Nc1nc(N)c(Cc2ccc(Cl)cc2Cl)c(N)n1	64*	2	-2	-7	-5	2
CCn1c2ccccc2nc2cc3c(cc21)c(Cl)c(=O)c1ccccc13	5	3	21	·	19	61*
COc1cc(C(CC(=O)N2CCCC2)c2c(OC)cc(OC)c3c(-c4ccccc4)cc(=O)oc23)cc(OC)c1OC (stereo unspecified)	3	2	-13	29	7	31
CC(C)OCP(=O)(c1ccccc1)c1ccccc1	-1	-1	51*	-4	·	4
SMILES	LMPTP inh	STEP block	SUMO1 PPI mod	Scp1 inh	CASP6 VEID inh	DNMT1 block
Cc1nc(N2CCN(Cc3ccccc3)CC2)nc2c1C(=O)CC(c1ccco1)C2 (stereo unspecified)	2	-1	-2	0	·	-7
NS(=O)(=O)c1ccc(CNC(=O)COc2ccc3c4c(c(=O)oc3c2)CCCC4)cc1	0	3	63*	-1	3	-1
O=C(COC(=O)c1ccc([N+](=O)[O-])o1)NCc1ccc(F)cc1	-1	1	-26	-8	52*	-5
CCCc1cc(-c2n[nH]c(C(=O)OCC)c2-c2cscn2)c(O)cc1O	-5	-2	2	-8	45*	0
CC(/C=C/c1ccc(C)o1)=C\C(=O)O	-2	2	0	-4	·	4
O=C(COC(=O)c1ccc([N+](=O)[O-])s1)NCc1ccc(F)cc1	0	2	49*	-10	·	28
Cc1ccc(-c2ccc(CCC(=O)O)n2Cc2ccco2)cc1	6	-17	2	-4	·	57*
CC(=O)Nc1ccc(C(=O)Nc2cccc(-c3cnc4ccccc4n3)c2)cc1	40	15	49*	21	-2	34
O=C(Nc1cccnc1)c1c(F)cccc1F	-2	-2	-1	-3	0	2
Cc1ccc(NC(=O)NC(=O)CN2CCN(c3ccc(O)cc3)CC2)c(C)c1	4	4	4	-8	4	-7
COc1ccc(C2NC(=O)NC(C)=C2C(=O)Nc2cc(C)ccc2C)cc1OC (stereo unspecified)	-2	1	-1	4	·	0
CCC(CO)Oc1cc(NC(=O)c2ccccc2F)c2ncn(C(C)C)c2c1 (stereo unspecified)	-2	2	92*	4	14	-30
CCN(CC)c1ccc(C(=C2C=CC(=[N+](CC)CC)C=C2)c2ccc(N(CC)CC)cc2)cc1	81*	25	-58	-2	25	14
O=C(COc1ccc2c3c(c(=O)oc2c1)CCC3)Nc1ccccn1	0	3	51*	-11	3	-14
Cc1cc(NC2=CC(=O)C(=O)c3ccccc32)no1	15	23	1	5	48*	44
CCOc1ccccc1/C=C\c1nc(O)c([N+](=O)[O-])c(=O)[nH]1	0	1	-17	-10	8	2
N#CC1=C2SCN(Cc3ccccc3)CN2C(=O)CC1c1ccccc1F (stereo unspecified)	2	4	0	17	·	-11
O=C(CCN1C(=O)/C(=C/c2cccs2)SC1=S)Nc1ccc(C(=O)O)cc1	4	5	-18	-15	14	1
COc1ccc(/C=N\NC(=O)c2cc(O)c(O)c(O)c2)cc1COc1ccc(C(=O)OCC(C)C)cc1	12	6	16	51*	44*	-14

Bioassay records (PubChem)
